Measured values from different studies.
Each line is one published result; the experiments were not run side by side. Values after ≈ are worked out from the molar mass of the structure shown.
Observed: cell growth or viability

Compound	cell line	assay	conditions	measurement	result
COCCN(Cc1ccc(F)cc1)c1ccc(CO)c(Cl)c1	RBE	ATP luminescence	46 µM, 72 h	inhibition	75%
NCCC(=O)Nc1ccccc1/N=c1\cc(-c2ccc3oc(N)nc3c2)oc2ccccc12	MDA-MB-468	CCK-8	1 µM	inhibition	59.8%
CCN(CC)CCNC(=O)c1ccc(-c2nc3ccc4[nH]ncc4c3c3c2CCCC3)cc1	MV4-11	resazurin	72 h	GI50	0.44 µM
CC1c2ccccc2CCN1c1ccc(CO)c(Cl)c1 (centres unmarked)	RBE	ATP luminescence	46 µM, 72 h	inhibition	91%
C[C@H](Nc1ccc2c(c1)OCCn1cc(N3C(=O)OC[C@H]3C(F)F)nc1-2)C(N)=O	MFE-280	ATP luminescence	5 days	EC50	0.0421 µM
Cc1n[nH]c2ccc3nc(-c4ccc(C(=O)NCCN(C)C)cc4)c4c(c3c12)CCCCC4	MV4-11	resazurin	72 h	GI50	0.098 µM
OCc1ccc(-c2nn(Cc3ccccc3)c3ccncc23)o1	RBE	ATP luminescence	46 µM, 72 h	inhibition	47%
Cc1n[nH]c2ccc3nc(-c4ccc(C(=O)NCCN(C)C)cc4F)c4c(c3c12)CCCCC4	MV4-11	resazurin	72 h	GI50	0.088 µM
NCCC(=O)Nc1ccccc1/N=c1\cc(-c2ccc3nc(N)oc3c2)oc2ccccc12	MDA-MB-468	CCK-8	1 µM	inhibition	47.2%
CN(C)CCNC(=O)c1ccc(-c2nc3ccc4[nH]ncc4c3c3c2CCCCC3)cc1	MV4-11	resazurin	72 h	GI50	0.025 µM
O=C(Nc1ccc(Cl)cc1)C1CCCN(C(=O)c2cc(C(F)(F)F)cc(C(F)(F)F)c2)C1 (racemic)	HBL1	ATP luminescence	0.5 µM, 5 days	viability	98.8%
OCc1ccc(-c2nn(Cc3ccccc3)c3ncccc23)o1	RBE	ATP luminescence	46 µM, 72 h	inhibition	51%
O=C(CCCCCCSc1ccc2ccccc2c1)NO	HBL1	ATP luminescence	1 µM, 5 days	viability	98.6%
CCNc1nc2ccc(-c3c/c(=N\c4ccccc4NC(=O)CCN)c4ccccc4o3)cc2o1	MDA-MB-468	CCK-8	1 µM	inhibition	31.4%
O=C(/C=C/c1cccc(C(=O)NO)c1)NO	HBL1	ATP luminescence	1 µM, 5 days	viability	37.7%
NCC(=O)Nc1ccccc1/N=c1\cc(-c2ccc3c(c2)OCO3)oc2c(N)cccc12	MDA-MB-468	CCK-8	1 µM	inhibition	-4.61%
COC(=O)CNC(=O)C(=O)OC	HBL1	ATP luminescence	1 µM, 5 days	viability	93.3%
NCCC(=O)Nc1ccccc1/N=c1\cc(-c2ccc3c(c2)OCO3)oc2ccccc12	MDA-MB-468	CCK-8	1 µM	inhibition	19.2%

Compound	cell line	assay	conditions	measurement	result
CCN(Cc1cccc(C)c1)c1ccc(CO)c(Cl)c1	RBE	ATP luminescence	46 µM, 72 h	inhibition	85%
CC(=O)ON=C1C=CC(=C(C#N)c2ccccc2)C=C1	human Fibroblast	MTT	72 h	IC50	19.6 µg/mL (≈ 74 µM)
Cc1n[nH]c2ccc3nc(-c4ccc(C(=O)N(C)CCN(C)C)nc4)c4c(c3c12)CCCCC4	MV4-11	resazurin	72 h	GI50	1.1 µM
C=C(NC(=O)C(=C)NC(=O)c1csc(C2=N[C@@H]3c4csc(n4)[C@H]4NC(=O)c5csc(n5)[C@H]([C@](C)(O)[C@@H](C)O)NC(=O)[C@H]5CSC(=N5)/C(=C/C)NC(=O)[C@H]([C@@H](C)O)NC(=O)c5csc(n5)[C@]3(CC2)NC(=O)[C@H](C)NC(=O)C(=C)NC(=O)[C@H](C)NC(=O)[C@H]([C@@H](C)CC)N[C@@H]2C=Cc3c([C@H](C)O)cc(nc3[C@H]2O)C(=O)O[C@@H]4C)n1)C(N)=O	C4-2			EC50	7.3 µM
COc1ccc2/c(=N/c3ccccc3NC(=O)CN)cc(-c3ccc4c(c3)OCCO4)oc2c1	MDA-MB-468	CCK-8	1 µM	inhibition	15.2%
O=C(Nc1cccc(Br)c1)c1cccc(S(=O)(=O)N2CCCCCC2)c1	HBL1	ATP luminescence	0.1 µM, 5 days	viability	134%
CCN(Cc1c(F)cccc1F)c1ccc(CO)c(Cl)c1	RBE	ATP luminescence	46 µM, 72 h	inhibition	57%
O=C(NO)c1ccc(CC(=O)N(CCO)c2ccccc2)cc1	HBL1	ATP luminescence	0.1 µM, 5 days	viability	103%
OCCc1ccc(-c2nn(Cc3ccccc3)c3ccccc23)o1	RBE	ATP luminescence	46 µM, 72 h	inhibition	21%
NC(=O)C1CCCN1C(=O)Nc1ccccc1/N=c1\cc(-c2ccc3c(c2)OCCO3)oc2cc(F)ccc12 (centres unmarked)	MDA-MB-468	CCK-8	1 µM	inhibition	3.25%
O=C(Nc1nccs1)c1ccc(-c2nc3ccc4[nH]ncc4c3c3c2CCCC3)cc1	MV4-11	resazurin	72 h	GI50	0.743 µM
CCN(Cc1ccccc1)c1ccc(CO)c(Cl)c1	RBE	ATP luminescence	46 µM, 72 h	inhibition	57%
Oc1cccc(-c2nc(N3CCOCC3)c3oc4ncccc4c3n2)c1	MDA-MB-468	CCK-8	1 µM	inhibition	2.69%
CN(C)CCNC(=O)c1ccc(-c2nc3ccc4[nH]ncc4c3c3c2CCC3)cc1	MV4-11	resazurin	72 h	GI50	0.1 µM
CC(=O)OC[C@H]1O[C@@H](n2cnc(N)nc2=O)[C@H](OC(C)=O)[C@@H]1OC(C)=O	HBL1	ATP luminescence	0.1 µM, 5 days	viability	105%
CCc1nc(C(N)=O)c(Nc2ccc(N3CCC(N4CCN(C)CC4)CC3)c(OC)c2)nc1NC1CCOCC1	MV4-11	resazurin	72 h	GI50	0.026 µM
O=C(CCCCCCC(=O)Nc1ccccc1)NO	HBL1	ATP luminescence	1 µM, 5 days	viability	10.7%
